Columns and labels:
[1] = system: MCF7; experiment: Induction of apoptosis in human MCF7 cells assessed as cell death at 1 uM after 24 hrs by TUNEL analysis (reference value: 6.12 +/- 1.61%); type: functional
[2] = system: MCF7; experiment: Induction of apoptosis in human MCF7 cells assessed as cell death at 5 uM after 24 hrs by TUNEL analysis (reference value: 9.28 +/- 1.71%); type: functional
[3] = system: MCF7; experiment: Induction of apoptosis in human MCF7 cells assessed as cell death at 10 uM after 24 hrs by TUNEL analysis (reference value: 9.82 +/- 2.62%); type: functional
[4] = system: MCF7; experiment: Induction of apoptosis in human MCF7 cells assessed as cell death at 15 uM after 24 hrs by TUNEL analysis (reference value: 5.13 +/- 4.32%); type: functional
[5] = system: MCF7; experiment: Induction of apoptosis in human MCF7 cells assessed as cell death at 20 uM after 24 hrs by TUNEL analysis (reference value: 9.56 +/- 1.38%); type: functional
[6] = system: MCF7; experiment: Induction of apoptosis in human MCF7 cells assessed as cell death at 10 uM after 4 hrs by TUNEL analysis (reference value: 5.85 +/- 5.21%); type: functional
[7] = system: MCF7; experiment: Induction of apoptosis in human MCF7 cells assessed as cell death at 10 uM after 12 hrs by TUNEL analysis (reference value: 6.02 +/- 0.85%); type: functional
[8] = system: MCF7; experiment: Induction of apoptosis in human MCF7 cells assessed as cell death at 10 uM after 48 hrs by TUNEL analysis (reference value: 4.23 +/- 1.99%); type: functional
[9] = system: MCF7; experiment: Induction of apoptosis in human MCF7 cells assessed as cell death at 10 uM by TUNEL analysis; type: functional, cell-based; details: TDE = time-dependent effect
[10] = system: MCF7; experiment: Induction of apoptosis in human MCF7 cells assessed as cell death at 5 uM after 24 hrs by TUNEL analysis relative to control; type: functional
[11] = system: MCF7; experiment: Induction of apoptosis in human MCF7 cells assessed as cell death at 20 uM after 24 hrs by TUNEL analysis relative to control; type: functional
[12] = system: MCF7; experiment: Cell cycle arrest in human MCF7 cells assessed as accumulation at subG1 phase at 15 uM after 4 hrs by propidium iodide staining-based flow cytometric analysis (reference value: 5.90 +/- 1.36%); type: functional
[13] = system: MCF7; experiment: Cell cycle arrest in human MCF7 cells assessed as accumulation at subG1 phase at 15 uM after 12 hrs by propidium iodide staining-based flow cytometric analysis (reference value: 2.17 +/- 0.24%); type: functional
[14] = system: MCF7; experiment: Cell cycle arrest in human MCF7 cells assessed as accumulation at subG1 phase at 15 uM after 24 hrs by propidium iodide staining-based flow cytometric analysis (reference value: 2.93 +/- 0.54%); type: functional
[15] = system: MCF7; experiment: Cell cycle arrest in human MCF7 cells assessed as accumulation at G0/G1 phase at 15 uM after 4 hrs by propidium iodide staining-based flow cytometric analysis (reference value: 49.38 +/- 4.74%); type: functional
[16] = system: MCF7; experiment: Cell cycle arrest in human MCF7 cells assessed as accumulation at G0/G1 phase at 15 uM after 12 hrs by propidium iodide staining-based flow cytometric analysis (reference value: 57.34 +/- 1.64%); type: functional
[17] = system: MCF7; experiment: Cell cycle arrest in human MCF7 cells assessed as accumulation at G0/G1 phase at 15 uM after 24 hrs by propidium iodide staining-based flow cytometric analysis (reference value: 51.83 +/- 5.64%); type: functional
[18] = system: MCF7; experiment: Cell cycle arrest in human MCF7 cells assessed as accumulation at S phase at 15 uM after 4 hrs by propidium iodide staining-based flow cytometric analysis (reference value: 19.09 +/- 4.54%); type: functional
[19] = system: MCF7; experiment: Cell cycle arrest in human MCF7 cells assessed as accumulation at S phase at 15 uM after 12 hrs by propidium iodide staining-based flow cytometric analysis (reference value: 17.07 +/- 4.00%); type: functional
[20] = system: MCF7; experiment: Cell cycle arrest in human MCF7 cells assessed as accumulation at S phase at 15 uM after 24 hrs by propidium iodide staining-based flow cytometric analysis (reference value: 12.39 +/- 1.54%); type: functional
[21] = system: MCF7; experiment: Cell cycle arrest in human MCF7 cells assessed as accumulation at G2/M phase at 15 uM after 4 hrs by propidium iodide staining-based flow cytometric analysis (reference value: 21.60 +/- 5.37%); type: functional
[22] = system: MCF7; experiment: Cell cycle arrest in human MCF7 cells assessed as accumulation at G2/M phase at 15 uM after 12 hrs by propidium iodide staining-based flow cytometric analysis (reference value: 22.11 +/- 3.86%); type: functional
[23] = system: MCF7; experiment: Cell cycle arrest in human MCF7 cells assessed as accumulation at G2/M phase at 15 uM after 24 hrs by propidium iodide staining-based flow cytometric analysis (reference value: 32.37 +/- 7.73%); type: functional
[24] = Permeability of the compound across human Caco2 cells; type: ADME, cell-based; details: Caco-2, read-out: permeability
[25] = system: CCRF-CEM; experiment: Cytotoxicity against human CCRF-CEM cells after 72 hrs by MTT assay; type: functional; details: for CC50: read-out: LC50 (the source's name)
Method in brief: (§1)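 MTT read-out after 72 h exposure at 37 °C in humidified 5% CO2, with five concentrations between 0.01 and 100. GI50 is 50% growth reduction versus untreated controls, TGI is complete growth inhibition, and LC50 is the concentration killing 50% of cells. Minimum three independent experiments.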

[26] = system: HT-29; experiment: Cytotoxicity against human HT-29 cells after 72 hrs by MTT assay; type: functional; details: HT-29, 72 h; for CC50: read-out: LC50 (the source's name); method in brief: as §1
[27] = Cytotoxicity against human HTB-54 cells after 72 hrs by MTT assay; type: functional; details: HTB-54, 72 h; for CC50: read-out: LC50 (the source's name); method in brief: as §1
[28] = system: MCF7; experiment: Cytotoxicity against human MCF7 cells after 72 hrs by MTT assay; type: functional; details: MCF7, 72 h; method in brief: as §1
[29] = Cytotoxicity against human 184B5 cells after 72 hrs by MTT assay; type: cell-based; details: for GI50 at 72 h: 184B5 cells; for LC50 / TGI: 184b5, 72 h; method in brief: as §1
[30] = Cytotoxicity against human BEAS2B cells after 72 hrs by MTT assay; type: cell-based, BEAS-2B; details: for GI50 at 72 h: BEAS2B cells; for LC50 / TGI: beas-2b, 72 h; method in brief: as §1
[31] = system: MCF7; experiment: Selectivity ratio of GI50 for human 184B5 cells to GI50 for human MCF7 cells
Method in brief: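 Selectivity ratio is GI50 on non-tumoral 184B5 mammary cells divided by GI50 on MCF-7. Both come from the 72 h MTT assay. Ratio 3–6 means moderate selectivity, >6 high, and otherwise non-selective.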

| Structure (SMILES) | Activity [1] | Activity [2] | Activity [3] | Activity [4] | Activity [5] | GI50 [25] | TGI [25] | CC50 [25] | GI50 [26] | TGI [26] | CC50 [26] | GI50 [27] | TGI [27] | CC50 [27] | GI50 [28] | LC50 [28] | TGI [28] | GI50 at 72 h [29] | LC50 [29] | TGI [29] | other results |
| --- | --- | --- | --- | --- | --- | --- | --- | --- | --- | --- | --- | --- | --- | --- | --- | --- | --- | --- | --- | --- | --- |
| [SeH]c1nc([SeH])c2ccccc2n1 | 2.76% | 16.32% | 27.29% | 76.82% | 87.55% | 2.99 µM | 6.01 µM | 9.03 µM | 8.98 µM | 45.2 µM | 87.9 µM | 5.98 µM | 65.9 µM | > 100 µM | 2.92 µM | > 100 µM | 22.9 µM | 0.49 µM | 6.63 µM | 2.5 µM | Activity [6]: 6.01%; Activity [7]: 12.26%; Activity [8]: 58.31%; Activity [9]: tde; fold change (FC) [10]: 1.7; fold change (FC) [11]: 9; Activity [12]: 3.98%; Activity [13]: 2.37%; Activity [14]: 3.46%; Activity [15]: 52.09%; Activity [16]: 56.21%; Activity [17]: 47.77%; Activity [18]: 23.29%; Activity [19]: 18.36%; Activity [20]: 15.75%; Activity [21]: 21.21%; Activity [22]: 25.63%; Activity [23]: 34.67%; Papp [24]: 4.67 ×10⁻⁶ cm/s |
| CSc1ccc(CNc2nc(SC)nc3ncccc23)cc1 | 3.4% | 13.7% | 25.95% | 23.95% | 22.63% | 5.35 µM | 16.8 µM | 59 µM | 4.32 µM | 7.03 µM | 8.75 µM | 3.28 µM | 14.8 µM | 63.6 µM | 0.05 µM | 9.13 µM | 4.37 µM | 0.19 µM | 5.64 µM | 1.14 µM | Activity [6]: 5.26%; Activity [7]: 11.51%; Activity [8]: 11.66%; Activity [12]: 3.88%; Activity [13]: 2.24%; Activity [14]: 2.97%; Activity [15]: 50.42%; Activity [16]: 55.42%; Activity [17]: 52.91%; Activity [18]: 18.02%; Activity [19]: 19.35%; Activity [20]: 11.04%; Activity [21]: 23.88%; Activity [22]: 22.99%; Activity [23]: 30.2%; Papp [24]: 4.4 ×10⁻⁶ cm/s; GI50 at 72 h [30]: 0.6 µM; LC50 [30]: 8.47 µM; TGI [30]: 3.77 µM |
| C[Se]c1nc([Se]C)c2ccccc2n1 |  |  |  |  |  | 31.2 µM | 54.9 µM | 78.5 µM | 7.46 µM | 33.8 µM | 76.8 µM | 26.6 µM | 84.2 µM | > 100 µM | 5.97 µM | > 100 µM | 50.7 µM | 71.5 µM | > 100 µM | > 100 µM | RatioGI50 [31]: 12 |
| CCCCCSc1nc(O)c2ccccc2n1 |  |  |  |  |  | 52.1 µM | 86 µM | > 100 µM | 74.6 µM | > 100 µM | > 100 µM | 30.4 µM | > 100 µM | > 100 µM | 7.82 µM | > 100 µM | 81.4 µM | > 100 µM | > 100 µM | > 100 µM | RatioGI50 [31]: >12; GI50 at 72 h [30]: 51.4 µM; LC50 [30]: > 100 µM; TGI [30]: > 100 µM |
| CCCCC[Se]c1nc(NCc2ccccc2)c2ccccc2n1 | 3.84% | 14.37% | 30.13% | 24.88% | 30.95% | 34.5 µM | 72.5 µM | > 100 µM | 72.7 µM | > 100 µM | > 100 µM | 37.7 µM | 81.1 µM | > 100 µM | 0.05 µM | 99.4 µM | 47.1 µM | 70.9 µM | > 100 µM | > 100 µM | RatioGI50 [31]: 1418; Activity [6]: 8.11%; Activity [7]: 13.39%; Activity [8]: 14.91%; Activity [12]: 4.42%; Activity [13]: 2.13%; Activity [14]: 3.28%; Activity [15]: 46.24%; Activity [16]: 55.3%; Activity [17]: 46.97%; Activity [18]: 16.66%; Activity [19]: 17.01%; Activity [20]: 12.2%; Activity [21]: 28.5%; Activity [22]: 25.83%; Activity [23]: 34.79%; Papp [24]: 5.6 ×10⁻⁶ cm/s; GI50 at 72 h [30]: 44.1 µM; LC50 [30]: > 100 µM; TGI [30]: > 100 µM |
| CC[C@@]1(O)C(=O)OCc2c1cc1n(c2=O)Cc2cc3ccccc3nc2-1 [CAMPTOTHECIN] | 17.42% | 13.42% | 18.67% | 21.21% | 17.59% |  |  |  |  |  |  |  |  |  |  |  |  |  |  |  | Activity [6]: 6.71%; Activity [7]: 11.36%; Activity [8]: 46.12%; Activity [12]: 5.39%; Activity [13]: 3.06%; Activity [14]: 3.05%; Activity [15]: 47.24%; Activity [16]: 59.5%; Activity [17]: 58.52%; Activity [18]: 18.36%; Activity [19]: 16.24%; Activity [20]: 15.27%; Activity [21]: 23.38%; Activity [22]: 20.21%; Activity [23]: 20.25% |
